Assay outcomes deposited in PubChem BioAssay by The Scripps Research Institute Molecular Screening Center.
This is a sample that favours compounds with a hit; in the whole collection about 1.8% have one here.
MBD2 DNA inh: blocks human MBD2 binding to methylated DNA | inhibition, % at 4.4 µM | TR-FRET, MBD2 binding to methylated oligonucleotide | AID 686964 | actives 0.31% (n = 370,000); in the data active means inhibition above about 13%
TDP2 absorb: TDP2 (human) inhibition, absorbance primary screen; O95551; recombinant TDP2, T5PNP hydrolysis, p-nitrophenol absorbance 415 nm; inhibition, % at 12.8 µM; actives 0.34% (n = 370,000); AID 720702;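 active means inhibition above the mean of all tested compounds plus 3 SD, set per campaign, cut at about 25% in these data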;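 further: 0% = DMSO with enzyme and 100% = buffer with substrate but no TDP2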
Target sequence (O95551 whole entry, looked up): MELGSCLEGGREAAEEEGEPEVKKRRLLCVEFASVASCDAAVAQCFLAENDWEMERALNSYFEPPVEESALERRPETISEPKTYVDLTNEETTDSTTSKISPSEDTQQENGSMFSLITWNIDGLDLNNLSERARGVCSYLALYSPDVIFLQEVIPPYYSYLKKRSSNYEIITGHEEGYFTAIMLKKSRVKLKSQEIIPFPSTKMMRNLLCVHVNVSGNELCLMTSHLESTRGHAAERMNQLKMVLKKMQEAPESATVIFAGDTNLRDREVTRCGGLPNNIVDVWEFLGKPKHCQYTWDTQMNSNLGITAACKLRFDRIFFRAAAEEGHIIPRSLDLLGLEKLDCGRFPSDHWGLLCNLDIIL
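Test system: Human TDP2 enzyme | Reagent: 5 mM T5PNP | Compound dosing: 12.8 µM single point, 1% DMSO | Incubation: Enzyme reaction with compound for 2 h at 37 °C | Technique: p-Nitrophenol epi absorbance | Read-out: % inhibition relative to enzyme-containing and enzyme-free wells | Benchmarks: High control without enzyme, low control DMSO plus TDP2 | Replicates: Singlicate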
UHRF1 MBD2 ctr: human UHRF1 methylated DNA binding inhibitors; UHRF1 binding to methylated oligo, TR-FRET; inhibition, % at 4.4 µM; actives 0.75% (n = 370,000); in the data active means inhibition above about 21%;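 further: UHRF1 SRA domain binding a hemimethylated CpG hairpin DNA probe; 0% = median of test compound wells and 100% = reference inhibitor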
LEDGF integ inh: blocks HIV-1 LEDGF/p75-dependent DNA integration | TR-FRET IN-LEDGF/p75 DNA integration, Eu/Cy5 | inhibition, % at 3.7 µM | actives 0.64% (n = 370,000);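 active means inhibition above the screen-wide mean plus 3 SD, cut at about 13% in these data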;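 further: signal is the Cy5 over europium emission ratio at 671 and 618 nm; 0% = plate median of compound wells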
core dimer inh: blocks dimerization of HCV core protein. TR-FRET GST/Flag-core106 dimerization, 1536-well. inhibition, % at 5 µM. actives 0.33% (n = 300,000). AID 1899;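 active means inhibition above the mean of all tested compounds plus 3 SD, set per screening campaign, cut at about 45% in these data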
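assay system = GST-tagged and Flag-tagged HCV core protein residues 1-106 | controls = unlabelled core106 and no-GST-core106 wells | incubation = compound-protein-antibody incubation 4 h at 22.5 °C | probe or stimulus = Eu donor and XL665 acceptor anti-tag antibodies | read-out = % inhibition based on acceptor/donor emission ratio | signal = TR-FRET 671 and 617 nm emission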
TDP2 confirm: human TDP2 inhibition, confirmation. shares compounds with TDP2 absorb. recombinant human TDP2, absorbance read-out. inhibition, % at 12.8 µM. actives 22% (n = 1,100); in the data active means inhibition above about 25%;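 further: 0% = vehicle with enzyme and 100% = no enzyme buffer only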
Numbers without * were called inactive; . = not tested or not shown.

SMILES	MBD2 DNA inh	TDP2 absorb	UHRF1 MBD2 ctr	LEDGF integ inh	core dimer inh	TDP2 confirm
CN(C)c1ccc(C(=O)c2ccc(O)cc2O)cc1	-2.2	-1.9	0.4	-3.3	-4.7	.
N#CC(C#N)=C1NC(N)=C(C#N)C(c2ccccc2)=C1C#N	8.5	31.6*	6.6	1.5	21.7	28.7*
Cc1ccc(NC(=O)Cc2nnc(SCC(=O)Nc3nncs3)n2C)c(C)c1	-1.6	29.2*	1.2	0.2	-4.0	2.4
CC(C)CCN1CCC(CN2C(=S)NC[C@@H]2Cc2ccccc2)CC1	-0.9	-2.4	-2.3	5.2	.	.
COc1ccc(C(C(=O)N(C)C2CCCC2)N(Cc2ccc(F)cc2)C(=O)c2csc(N3CCOCC3)n2)cc1OC (configuration not stated)	0.1	-8.6	0.5	-2.9	.	.
O=[N+]([O-])c1ccc2c(c1)nnn2-c1ccccc1	-2.7	24.5*	-3.4	-1.9	2.6	5.3
O=C(COC(=O)c1ccccc1SCC(=O)N1CCCC1)NC1CCCCC1	0.7	26.0*	-1.3	2.5	-1.6	4.3
CC(C)Oc1ccc(S(=O)(=O)N2CCOCC2)cc1NC(=O)Cc1c(F)cccc1Cl	1.6	28.6*	-0.1	1.7	0.5	0.2
CCOC(=O)C1(CCOC)CCN(C(=O)c2sccc2C)CC1	-1.0	26.0*	-0.5	-3.1	-2.6	-9.9
Cn1c(=O)n(CCOc2ccccc2Cl)c2ccccc21	-5.4	4.9	-0.6	-3.5	-3.3	.
Cc1ccc(CN2CCSCC2)cc1	0.3	26.0*	0.4	-2.6	-10.2	7.8
COc1ccc(OC)c2c1C(=O)c1ccccc1C2=O	-1.7	56.0*	-4.1	6.9	1.4	7.2
COC(=O)[C@]12C[C@H](CC(=O)NCc3cccs3)C(=O)N(CCC3=CCCCC3)C1=C[C@H](C(C)C)O[C@@H]2C1CC1	-3.7	2.0	6.5	2.5	.	.
Cc1ccc2nc(-c3ccccc3)c(CN3CCSCC3)n2c1	1.0	-14.2	4.2	-1.1	3.7	.
Cc1ccsc1C=Nn1c(-c2n[nH]c3c2CCC3)n[nH]c1=S	6.5	3.8	-0.5	1.7	.	.
COc1cccc(OCc2nc3c4cnn(-c5ccccc5)c4ncn3n2)c1	-5.1	7.9	-1.0	0.5	6.4	.
COc1ccc(CNS(=O)(=O)/C=C/c2ccc(OC)cc2CNC(=O)OC(C)(C)C)cc1	-2.3	-19.2	3.9	6.8	.	.
Cc1ccc(C(=O)NC2(O)C(=O)c3ccccc3C2=O)cc1C	-9.9	73.5*	-1.4	4.0	-22.9	74.6*
CCNC(=S)NS(=O)(=O)c1ccc(Cl)cc1	1.6	36.6*	5.3	1.4	-3.2	2.6
CC(=O)Oc1cccc(/C=c2\sc3nc(-c4ccco4)nn3c2=O)c1	-7.4	1.3	3.3	1.4	7.2	.
CN(C)c1ccc(-c2nc3ncc(Cl)cc3[nH]2)cc1	-7.3	-0.5	-4.9	-8.4	.	.
Cc1ccc2[nH]c(O)c(N=Nc3nc4ccccc4s3)c2c1	-3.4	24.9*	2.0	-2.1	-21.0	-18.4
O=C(CN1CCc2onc(-c3ccc(-n4cc(COc5ccc([N+](=O)[O-])cc5)nn4)cc3)c2C1=O)N1CCOCC1	-0.2	8.6	-4.5	-0.8	.	.
COc1cc(C=Nn2c(-c3cc(-c4ccccc4)n[nH]3)n[nH]c2=S)ccc1OC(C)=O	1.9	4.7	-1.5	-0.3	.	.
CC1=NN(c2ccc(Cl)cc2)C(=O)C1	2.6	57.6*	15.7	2.4	-2.9	6.4
SMILES	MBD2 DNA inh	TDP2 absorb	UHRF1 MBD2 ctr	LEDGF integ inh	core dimer inh	TDP2 confirm
O=C(OCc1cn(Cc2cccc(F)c2)nn1)N1CCCCC1	-1.1	8.0	4.4	-2.0	.	.
CCC(=O)N(CC)C1=C(O)c2ccccc2C(=O)C1=O	-8.4	28.8*	-9.8	3.7	-9.4	19.0
O=C(N/N=C/c1ccc(-c2ccccc2[N+](=O)[O-])o1)c1cccnc1	-5.2	35.6*	-6.2	5.0	-12.4	16.5
O=C(CCc1ccccc1)N[C@H]1[C@@H](OC(=O)c2cccnc2)CCC[C@@]12C(=O)N(Cc1ccccc1)c1ccccc12	1.5	-0.2	3.3	-2.0	.	.
CC1=NN(c2ccc(N)cc2)C(=O)C1	-6.4	37.8*	-1.4	2.2	3.4	18.6
COC(=O)[C@]12C[C@H](CC(=O)NCCCN3CCCC3=O)C(=O)N(Cc3ccc(Cl)cc3Cl)C1=C[C@H](C(C)C)O[C@@H]2C1CC1	8.2	6.4	-1.6	-5.3	.	.
COc1ccc(S(=O)(=O)Nc2ccc3c(c2)C(=O)N([C@H](C)CO)C[C@H](C)[C@@H](CN(C)C(=O)Nc2ccc(F)cc2)OCCCC[C@H](C)O3)cc1	-5.2	1.9	2.2	-3.9	.	.
O=C(CNc1cccc2ccccc12)N/N=C/C(Br)=C/c1ccccc1	-3.8	37.6*	0.2	12.3	12.5	-1.0
CN(C)Cc1c(O)ccc2c3c(c(=O)oc12)CCCCC3	-2.3	2.0	-1.9	0.1	3.1	.
O=c1cc(-c2ccc(Br)cc2)[nH][nH]1	-0.3	51.0*	1.9	5.1	-2.4	10.2
N=c1c2c(ccn1Cc1ccccc1)Oc1ccc3ccccc3c1C2c1ccccc1 (configuration not stated)	3.0	-1.6	2.1	-3.8	.	.
CCN=C1NN=C(c2cc(C)n(CCc3ccccc3)c2C)CS1	-3.0	-0.1	-2.5	-4.2	.	.
O=C(NC1CCCCC1)C(c1ccc2ncccc2c1)N(Cc1ccc2c(c1)OCO2)C(=O)c1cccs1 (configuration not stated)	-2.2	-6.2	-2.7	-0.6	6.2	.
COc1ccc2noc3c2c1C(=O)c1ccccc1-3	-7.0	38.3*	-8.4	9.4	-2.9	30.4*
CCN(C(=O)c1cccc2c1-c1ccccc1C2=O)c1ccccc1	2.8	3.9	1.9	0.6	.	.
Nc1c(S(=O)(=O)c2cccs2)c2nc3ccccc3nc2n1Cc1ccccc1	5.0	43.9*	8.8	6.2	10.7	3.6
COc1cc(CN2CCN(Cc3cccc(OC)c3OC)CC2)cc(OC)c1	-5.2	25.8*	0.9	-3.0	-10.0	6.4
CC1=NN(Cc2ccccc2)C(=O)C1	-8.0	57.8*	1.1	7.1	-7.3	5.9
COc1cc(OC)c(OC)cc1CN1CCN(Cc2ccc(SC)cc2)CC1	1.4	24.9*	-2.1	2.8	-1.4	-0.6
CCC(CO)Oc1cc(NC(=O)c2cccc(OC)c2)c2ncn(C(C)C)c2c1 (configuration not stated)	7.3	26.3*	15.3	9.7	.	30.6*
CSc1ccc(CN(C)CC(=O)Nc2c(F)cccc2F)cc1	-0.4	28.7*	-0.4	-0.6	-2.3	19.8
N#CCCn1cc(C(=O)N2CCOCC2)c(-c2ccc3c(c2)OCCO3)n1	1.9	24.9*	-4.5	1.5	0.6	-8.7
N#Cc1ccccc1S(=O)(=O)N1CCN(CC(O)COc2ccccc2F)CC1 (configuration not stated)	-1.1	28.5*	-0.5	0.5	-2.8	8.2
